{"source": "the EternaBench riboswitch data", "test_system": "MS2 coat protein", "assay": "apparent Kd, MS2 coat protein; higher = weaker binding; RNA-MaP array; tryptophan 2.4 mM where present", "how_it_was_run": "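Green signal from SNAP-549-labelled MS2 coat protein was normalised to red-channel RNA signal and to the median Fmax of control clusters. The protein was titrated from 0.7 or 1.5 nM, doubling to 3 µM, without and then with constant ligand, over designs transcribed by stalled E. coli RNA polymerase on Illumina sequencing-chip clusters, in 100 mM Tris-HCl pH 7.5, 80 mM KCl, 4 mM MgCl2, BSA, DTT, yeast tRNA and Tween-20. The apparent Kd is the median of filtered per-cluster binding-curve fits.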", "key": {"[1]": {"settings": "designed as: OFF switch for tryptophan, no ligand"}, "[2]": {"settings": "ligand present: tryptophan, designed as: OFF switch for tryptophan"}, "[3]": {"settings": "designed as: ON switch for tryptophan, no ligand"}, "[4]": {"settings": "ligand present: tryptophan, designed as: ON switch for tryptophan"}}}
{"sequence": "GGAGUAGGAAACUAUUCCAAUCCUCGUGAACGAGGACCGGUACGGCCGCCACUCGAUAAAUAAAUACAUGAGGAUCACCCAUGUU", "values": [{"measurement": "apparent Kd", "setting": "[1]", "result": 0.0688, "unit": "µM"}, {"measurement": "apparent Kd", "setting": "[2]", "result": 0.118, "unit": "µM"}]}
{"sequence": "GGCACAUAGUCGGCCGCCACUAGAAUAAGAUGGAAUAACAUGAGGAUCACCCAUGUAAAAGGGACUAGGACCGGGACUAUGUGCC", "values": [{"measurement": "apparent Kd", "setting": "[1]", "result": 0.0137, "unit": "µM"}, {"measurement": "apparent Kd", "setting": "[2]", "result": 0.0119, "unit": "µM"}]}
{"sequence": "GGCACAUAGUCGGCCGCCACUAGUGGGAAAUGGGAGAACAUGAGGAUCACCCAUGUAGCGUAGCCUAGGACCGGGACUAUGUGCC", "values": [{"measurement": "apparent Kd", "setting": "[1]", "result": 0.16, "unit": "µM"}, {"measurement": "apparent Kd", "setting": "[2]", "result": 0.156, "unit": "µM"}]}
{"sequence": "GGGACAUGAGGAUCACCCAUGUACCGGUCCCGAGGACCGGUACGGCCGCCACUCGAUGACCUCAUAGUCUGCCUGAGCAGCAGAC", "values": [{"measurement": "apparent Kd", "setting": "[3]", "result": 0.0413, "unit": "µM"}, {"measurement": "apparent Kd", "setting": "[4]", "result": 0.119, "unit": "µM"}]}
{"sequence": "GGUAACUCUACGGCCGCCACUGAACAUGAGGAUCACCCAUGUAAUGUUCAGAUUUUUUUUUUUUACAGGACCGGGUAGUGUUACC", "values": [{"measurement": "apparent Kd", "setting": "[3]", "result": 0.178, "unit": "µM"}, {"measurement": "apparent Kd", "setting": "[4]", "result": 0.118, "unit": "µM"}]}
{"sequence": "GGUAUGUAUUCGGAAACGAAUGCAUACCAACGAGGACCGGUACGGCCGCCACUCGGGCCGUGAUCACAUGAGGAUCACCCAUGUA", "values": [{"measurement": "apparent Kd", "setting": "[1]", "result": 0.0402, "unit": "µM"}, {"measurement": "apparent Kd", "setting": "[2]", "result": 0.0927, "unit": "µM"}]}
{"sequence": "GGUGUAAUUGACUCUUUGUUUUAUUUGUAACGAGGACCGGUACGGCCGCCACUCGAUAUUCACAUGAGGAUCACCCAUGUUAGCU", "values": [{"measurement": "apparent Kd", "setting": "[1]", "result": 0.0201, "unit": "µM"}, {"measurement": "apparent Kd", "setting": "[2]", "result": 0.0204, "unit": "µM"}]}
{"sequence": "GGUUACUCUACGGCCGCCACUGAAAAGUAAAUAUUAAUGUACAUGACAUGAGGAUCACCCAUGUACAGGACCGGGUAGUGUAACC", "values": [{"measurement": "apparent Kd", "setting": "[3]", "result": 0.0842, "unit": "µM"}, {"measurement": "apparent Kd", "setting": "[4]", "result": 0.0215, "unit": "µM"}]}
{"sequence": "GGUUACUCUACGGCCGCCACUGUAAAGUAAAGAUACCUGUACAUGACAUGAGGAUCACCCAUGUACAGGACCGGGUAGUGUAACC", "values": [{"measurement": "apparent Kd", "setting": "[3]", "result": 0.545, "unit": "µM"}, {"measurement": "apparent Kd", "setting": "[4]", "result": 0.232, "unit": "µM"}]}
{"sequence": "GUGCCGCAUUCACAUGAGGAUCACCCAUGUCGAGGACCGGUACGGCCGCCACUCGACGUGCUUACAGGUCCUUUAAGGCCCAAUA", "values": [{"measurement": "apparent Kd", "setting": "[1]", "result": 0.0928, "unit": "µM"}, {"measurement": "apparent Kd", "setting": "[2]", "result": 0.0438, "unit": "µM"}]}
{"sequence": "GUGUACAUGAGGAUCACCCAUGUCGAGUUACGAGGACCGGUACGGCCGCCACUCGGCGGCUCGACACGGAUAGCGAUGCGUUGCU", "values": [{"measurement": "apparent Kd", "setting": "[1]", "result": 0.0436, "unit": "µM"}, {"measurement": "apparent Kd", "setting": "[2]", "result": 0.11, "unit": "µM"}]}
{"sequence": "GUUGGACUUUCGGCCGCCACUGAGAGAGUCAUGUGAACAUGAGGAUCACCCAUGUAAUAUAUAUACAGGACCGGGAGGGUUGUAA", "values": [{"measurement": "apparent Kd", "setting": "[1]", "result": 0.0133, "unit": "µM"}, {"measurement": "apparent Kd", "setting": "[2]", "result": 0.0099, "unit": "µM"}]}
{"sequence": "UAAACUACACAUGAGGAUCACCCAUGUGGCCGAGGACCGGUACGGCCGCCACUCGUGUGUUAAUAAAAGAACUGCAAGGUUCUUC", "values": [{"measurement": "apparent Kd", "setting": "[3]", "result": 0.174, "unit": "µM"}, {"measurement": "apparent Kd", "setting": "[4]", "result": 0.0731, "unit": "µM"}]}
{"sequence": "UAGUUGUAGUCGGCCGCCACUGUGAGCAUGGUUAACAUGAGGAUCACCCAUGUCCCGUACUAUAACAGGACCGGGACGUAGUUGC", "values": [{"measurement": "apparent Kd", "setting": "[3]", "result": 0.0481, "unit": "µM"}, {"measurement": "apparent Kd", "setting": "[4]", "result": 0.0229, "unit": "µM"}]}
{"sequence": "UAUCGUCAGACGGCCGCCACUAGUACAUGAGGAUCACCCAUGUAGGUCCUAGAUUCCUCAUGAUCUAGGACCGGGUCUGACGAAU", "values": [{"measurement": "apparent Kd", "setting": "[1]", "result": 0.039, "unit": "µM"}, {"measurement": "apparent Kd", "setting": "[2]", "result": 0.023, "unit": "µM"}]}
{"sequence": "UCGUGCAGAGCGGCCGCCACUGUAUUGCGUGCGGAUGACGGAACAUGAGGAUCACCCAUGUUGUUUAGGACCGGGCUUGCCACCA", "values": [{"measurement": "apparent Kd", "setting": "[1]", "result": 0.0127, "unit": "µM"}, {"measurement": "apparent Kd", "setting": "[2]", "result": 0.0139, "unit": "µM"}]}
{"sequence": "UGUCAGCGAAAGUUGACAUGUUGAACCGGUCGAGGACCGGUACGGCCGCCACUCGAUCUCUCGUACAUGAGGAUCACCCAUGUCG", "values": [{"measurement": "apparent Kd", "setting": "[3]", "result": 0.0115, "unit": "µM"}, {"measurement": "apparent Kd", "setting": "[4]", "result": 0.0107, "unit": "µM"}]}
{"sequence": "UGUGUAAUUGUCUGGUAGAUUUAUUUUUUUCGAGGACCGGUACGGCCGCCACUCGUUAUUUACAUGAGGAUCACCCAUGUUAGCU", "values": [{"measurement": "apparent Kd", "setting": "[1]", "result": 0.0129, "unit": "µM"}, {"measurement": "apparent Kd", "setting": "[2]", "result": 0.0129, "unit": "µM"}]}
{"sequence": "UUACACAUCUCGGCCGCCACUGGCUUCAAAAUAAUGUGUACAUGAGGAUCACCCAUGUCCGAGCUCAGGACCGGGAGCAAAGAAG", "values": [{"measurement": "apparent Kd", "setting": "[3]", "result": 0.0267, "unit": "µM"}, {"measurement": "apparent Kd", "setting": "[4]", "result": 0.0271, "unit": "µM"}]}
{"sequence": "UUAUAAGUACCGGUCCUCAGAUCCUCAUGACGAGGACCGGUACGGCCGCCACUCGAAACAUGAGGAUCACCCAUGUAAUAACACU", "values": [{"measurement": "apparent Kd", "setting": "[1]", "result": 0.0231, "unit": "µM"}, {"measurement": "apparent Kd", "setting": "[2]", "result": 0.0199, "unit": "µM"}]}
{"sequence": "UUAUAAGUACCGGUCCUCAGAUCCUCAUGACGAGGACCGGUACGGCCGCCACUCGAAACAUGAGGAUCACCCAUGUAAUAAUAAC", "values": [{"measurement": "apparent Kd", "setting": "[1]", "result": 0.0372, "unit": "µM"}, {"measurement": "apparent Kd", "setting": "[2]", "result": 0.0182, "unit": "µM"}]}
{"sequence": "UUCGUUGGCGAUCUGGGUUUACCAGAUCGGCGAGGACCGGUACGGCCGCCACUCGUGUUUUCUUUACAUGAGGAUCACCCAUGUU", "values": [{"measurement": "apparent Kd", "setting": "[3]", "result": 0.0192, "unit": "µM"}, {"measurement": "apparent Kd", "setting": "[4]", "result": 0.0152, "unit": "µM"}]}
